Reference: ChEMBL document CHEMBL1275468, “Plasmid-mediated qnrB2 and carbapenemase gene bla(KPC-2) carried on the same plasmid in carbapenem-resistant ciprofloxacin-susceptible Enterobacter cloacae isolates” (2008)

Experiments:
Format in all cases: functional
Enterobacter cloacae [1] = experiment: Antimicrobial activity against Enterobacter cloacae isolate 140 containing PFGE genetic clone A expressing beta-lactamase KPC-2 and SHV-12 gene by Etest in presence of beta-lactamase inhibitor Tazobactam
How it was run: (§1)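 Clinical carbapenem-resistant, blaKPC-2-carrying E. cloacae isolates; MIC read by Etest. Clonal relatedness typed by PFGE after SpeI (20 U) digestion of genomic DNA on a CHEF-DR III system. qnr genes, and aac(6′)-Ib-cr by PCR with BtsCI digestion, detected from cell-lysate templates.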

Enterobacter cloacae [2] = experiment: Antimicrobial activity against Enterobacter cloacae isolate 1 containing PFGE genetic clone A expressing qnrB2 and beta-lactamase KPC-2 and SHV-12 gene by Etest in presence of beta-lactamase inhibitor Tazobactam; how it was run: as §1
Escherichia coli [3] = experiment: Antimicrobial activity against Escherichia coli GeneHogs by Etest in presence of beta-lactamase inhibitor Tazobactam
How it was run: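 Recipient is E. coli GeneHogs (recA1), electroporated with plasmid DNA from clinical isolates. Transformants were selected on LB agar with 100 μg/ml ampicillin and PCR-screened for blaKPC, blaSHV and qnr genes. MIC read by Etest.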

Enterobacter cloacae [4] = experiment: Antimicrobial activity against Enterobacter cloacae isolate 658 containing PFGE genetic clone B expressing qnrB2 and beta-lactamase KPC-2 and SHV-12 gene by Etest in presence of beta-lactamase inhibitor Tazobactam; how it was run: as §1
Enterobacter cloacae [5] = experiment: Antimicrobial activity against Enterobacter cloacae isolate 151 containing PFGE genetic clone A expressing qnrB2 and beta-lactamase KPC-2 gene by Etest in presence of beta-lactamase inhibitor Tazobactam; how it was run: as §1
Enterobacter cloacae [6] = experiment: Antimicrobial activity against Enterobacter cloacae isolate 649 containing PFGE genetic clone B expressing qnrB2 and beta-lactamase KPC-2 and SHV-12 gene by Etest
Escherichia coli [7] = experiment: Antimicrobial activity against Escherichia coli T-625 harboring expressing qnrB2 and beta-lactamase KPC-2 and SHV-12 gene by Etest in presence of beta-lactamase inhibitor Tazobactam
Enterobacter cloacae [8] = experiment: Antimicrobial activity against Enterobacter cloacae isolate 293 containing PFGE genetic clone A expressing qnrB2 and beta-lactamase KPC-2 and SHV-12 gene by Etest in presence of beta-lactamase inhibitor Tazobactam; how it was run: as §1
Enterobacter cloacae [9] = experiment: Antimicrobial activity against Enterobacter cloacae isolate 18 containing PFGE genetic clone A expressing qnrB2 and beta-lactamase KPC-2 and SHV-12 gene by Etest
Escherichia coli [10] = experiment: Antimicrobial activity against Escherichia coli T-781 harboring expressing qnrB2 and beta-lactamase KPC-2 and SHV-12 gene by Etest
How it was run: (§2)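 MIC read by Etest. Strains are E. coli GeneHogs (recA1) transformants. Plasmid DNA from clinical E. cloacae isolates was introduced by electroporation. Transformants were selected on LB agar with 100 μg/ml ampicillin, then PCR-screened for blaKPC, blaSHV and qnr genes.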

Enterobacter cloacae [11] = experiment: Antimicrobial activity against Enterobacter cloacae isolate 656 containing PFGE genetic clone A expressing beta-lactamase KPC-2 and SHV-12 gene by Etest in presence of beta-lactamase inhibitor Tazobactam; how it was run: as §1
Enterobacter cloacae [12] = experiment: Antimicrobial activity against Enterobacter cloacae isolate 533 containing PFGE genetic clone A expressing qnrB2 and beta-lactamase KPC-2 and SHV-12 gene by Etest
Escherichia coli [13] = experiment: Antimicrobial activity against Escherichia coli T-625 harboring expressing qnrB2 and beta-lactamase KPC-2 and SHV-12 gene by Etest; how it was run: as §2
Enterobacter cloacae [14] = experiment: Antimicrobial activity against Enterobacter cloacae isolate 622 containing PFGE genetic clone A expressing qnrB2 and beta-lactamase KPC-2 and SHV-12 gene by Etest
Enterobacter cloacae [15] = experiment: Antimicrobial activity against Enterobacter cloacae isolate 837 containing PFGE genetic clone B expressing qnrB2 and beta-lactamase KPC-2 and SHV-12 gene by Etest in presence of beta-lactamase inhibitor Tazobactam; how it was run: as §1
Escherichia coli [16] = experiment: Antimicrobial activity against Escherichia coli T-622 harboring expressing qnrB2 and beta-lactamase KPC-2 and SHV-12 gene by Etest in presence of beta-lactamase inhibitor Tazobactam
Escherichia coli [17] = experiment: Antimicrobial activity against Escherichia coli T-622 harboring expressing qnrB2 and beta-lactamase KPC-2 and SHV-12 gene by Etest; how it was run: as §2
Enterobacter cloacae [18] = experiment: Antimicrobial activity against Enterobacter cloacae isolate 185 containing PFGE genetic clone A expressing qnrB2 aac(6')-Ib-cr and beta-lactamase KPC-2 and SHV-12 gene by Etest in presence of beta-lactamase inhibitor Tazobactam; how it was run: as §1
Enterobacter cloacae [19] = experiment: Antimicrobial activity against Enterobacter cloacae isolate 140 containing PFGE genetic clone A expressing beta-lactamase KPC-2 and SHV-12 gene by Etest
Enterobacter cloacae [20] = experiment: Antimicrobial activity against Enterobacter cloacae isolate 622 containing PFGE genetic clone A expressing qnrB2 and beta-lactamase KPC-2 and SHV-12 gene by Etest in presence of beta-lactamase inhibitor Tazobactam; how it was run: as §1
Enterobacter cloacae [21] = experiment: Antimicrobial activity against Enterobacter cloacae isolate 533 containing PFGE genetic clone A expressing qnrB2 and beta-lactamase KPC-2 and SHV-12 gene by Etest in presence of beta-lactamase inhibitor Tazobactam; how it was run: as §1
Escherichia coli [22] = experiment: Antimicrobial activity against Escherichia coli GeneHogs by Etest
How it was run: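 MIC read by Etest on the plasmid-free electroporation recipient, E. coli GeneHogs (recA1 mutant).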

Enterobacter cloacae [23] = experiment: Antimicrobial activity against Enterobacter cloacae isolate 625 containing PFGE genetic clone A expressing qnrB2 and beta-lactamase KPC-2 and SHV-12 gene by Etest in presence of beta-lactamase inhibitor Tazobactam; how it was run: as §1
Enterobacter cloacae [24] = experiment: Antimicrobial activity against Enterobacter cloacae isolate 293 containing PFGE genetic clone A expressing qnrB2 and beta-lactamase KPC-2 and SHV-12 gene by Etest
Enterobacter cloacae [25] = experiment: Antimicrobial activity against Enterobacter cloacae isolate 658 containing PFGE genetic clone B expressing qnrB2 and beta-lactamase KPC-2 and SHV-12 gene by Etest
Enterobacter cloacae [26] = experiment: Antimicrobial activity against Enterobacter cloacae isolate 151 containing PFGE genetic clone A expressing qnrB2 and beta-lactamase KPC-2 gene by Etest
Enterobacter cloacae [27] = experiment: Antimicrobial activity against Enterobacter cloacae isolate 649 containing PFGE genetic clone B expressing qnrB2 and beta-lactamase KPC-2 and SHV-12 gene by Etest in presence of beta-lactamase inhibitor Tazobactam; how it was run: as §1
Enterobacter cloacae [28] = experiment: Antimicrobial activity against Enterobacter cloacae isolate 656 containing PFGE genetic clone A expressing beta-lactamase KPC-2 and SHV-12 gene by Etest
Escherichia coli [29] = experiment: Antimicrobial activity against Escherichia coli T-781 harboring expressing qnrB2 and beta-lactamase KPC-2 and SHV-12 gene by Etest in presence of beta-lactamase inhibitor Tazobactam
Enterobacter cloacae [30] = experiment: Antimicrobial activity against Enterobacter cloacae isolate 18 containing PFGE genetic clone A expressing qnrB2 and beta-lactamase KPC-2 and SHV-12 gene by Etest in presence of beta-lactamase inhibitor Tazobactam; how it was run: as §1
Enterobacter cloacae [31] = experiment: Antimicrobial activity against Enterobacter cloacae isolate 837 containing PFGE genetic clone B expressing qnrB2 and beta-lactamase KPC-2 and SHV-12 gene by Etest
Enterobacter cloacae [32] = experiment: Antimicrobial activity against Enterobacter cloacae isolate 4469 containing PFGE genetic clone C expressing qnrB2 and beta-lactamase KPC-2 and SHV-12 gene by Etest
Enterobacter cloacae [33] = experiment: Antimicrobial activity against Enterobacter cloacae isolate 781 containing PFGE genetic clone B expressing qnrB2 and beta-lactamase KPC-2 and SHV-12 gene by Etest
Enterobacter cloacae [34] = experiment: Antimicrobial activity against Enterobacter cloacae isolate 4469 containing PFGE genetic clone C expressing qnrB2 and beta-lactamase KPC-2 and SHV-12 gene by Etest in presence of beta-lactamase inhibitor Tazobactam
Enterobacter cloacae [35] = experiment: Antimicrobial activity against Enterobacter cloacae isolate 1 containing PFGE genetic clone A expressing qnrB2 and beta-lactamase KPC-2 and SHV-12 gene by Etest
Enterobacter cloacae [36] = experiment: Antimicrobial activity against Enterobacter cloacae isolate 781 containing PFGE genetic clone B expressing qnrB2 and beta-lactamase KPC-2 and SHV-12 gene by Etest in presence of beta-lactamase inhibitor Tazobactam; how it was run: as §1
Enterobacter cloacae [37] = experiment: Antimicrobial activity against Enterobacter cloacae isolate 185 containing PFGE genetic clone A expressing qnrB2 aac(6')-Ib-cr and beta-lactamase KPC-2 and SHV-12 gene by Etest
Enterobacter cloacae [38] = experiment: Antimicrobial activity against Enterobacter cloacae isolate 625 containing PFGE genetic clone A expressing qnrB2 and beta-lactamase KPC-2 and SHV-12 gene by Etest

CCN1CCN(C(=O)N[C@@H](C(=O)N[C@@H]2C(=O)N3[C@@H]2SC(C)(C)[C@@H]3C(=O)O)c2ccccc2)C(=O)C1=O [PIPERACILLIN]
MIC (Enterobacter cloacae [1]): ≥ 128 µg/mL | MIC (Enterobacter cloacae [2]): ≥ 128 µg/mL | MIC (Escherichia coli [3]): ≤ 4 µg/mL | MIC (Enterobacter cloacae [4]): ≥ 128 µg/mL | MIC (Enterobacter cloacae [5]): ≥ 128 µg/mL | MIC (Enterobacter cloacae [6]): ≥ 128 µg/mL | MIC (Escherichia coli [7]): ≥ 128 µg/mL | MIC (Enterobacter cloacae [8]): ≥ 128 µg/mL | MIC (Enterobacter cloacae [9]): ≥ 128 µg/mL | MIC (Escherichia coli [10]): ≥ 128 µg/mL | MIC (Enterobacter cloacae [11]): ≥ 128 µg/mL | MIC (Enterobacter cloacae [12]): ≥ 128 µg/mL | MIC (Escherichia coli [13]): ≥ 128 µg/mL | MIC (Enterobacter cloacae [14]): ≥ 128 µg/mL | MIC (Enterobacter cloacae [15]): ≥ 128 µg/mL | MIC (Escherichia coli [16]): 64 µg/mL | MIC (Escherichia coli [17]): ≥ 128 µg/mL | MIC (Enterobacter cloacae [18]): ≥ 128 µg/mL | MIC (Enterobacter cloacae [19]): ≥ 128 µg/mL | MIC (Enterobacter cloacae [20]): ≥ 128 µg/mL | MIC (Enterobacter cloacae [21]): ≥ 128 µg/mL | MIC (Escherichia coli [22]): ≤ 4 µg/mL | MIC (Enterobacter cloacae [23]): ≥ 128 µg/mL | MIC (Enterobacter cloacae [24]): ≥ 128 µg/mL | MIC (Enterobacter cloacae [25]): ≥ 128 µg/mL | MIC (Enterobacter cloacae [26]): ≥ 128 µg/mL | MIC (Enterobacter cloacae [27]): ≥ 128 µg/mL | MIC (Enterobacter cloacae [28]): ≥ 128 µg/mL | MIC (Escherichia coli [29]): 64 µg/mL | MIC (Enterobacter cloacae [30]): ≥ 128 µg/mL | MIC (Enterobacter cloacae [31]): ≥ 128 µg/mL | MIC (Enterobacter cloacae [32]): ≥ 128 µg/mL | MIC (Enterobacter cloacae [33]): ≥ 128 µg/mL | MIC (Enterobacter cloacae [34]): 64 µg/mL | MIC (Enterobacter cloacae [35]): ≥ 128 µg/mL | MIC (Enterobacter cloacae [36]): ≥ 128 µg/mL | MIC (Enterobacter cloacae [37]): ≥ 128 µg/mL | MIC (Enterobacter cloacae [38]): ≥ 128 µg/mL
